From ChEMBL document CHEMBL2203013, “Strategy for Imidazotetrazine Prodrugs with Anticancer Activity Independent of MGMT and MMR” (ACS Med Chem Lett, 2012) come the findings set out here.

Activity calls are given as the source filed them. The calls are words filed in the database; no cut-off is given here.

As a reminder, the IC50 is the concentration that inhibits the measured activity by half.

Data set [1] deals with U-251. As to the kind of experiment: Cytotoxicity against human U251 cells after 5 days by MTT assay. Type of data set: functional, cell-based. Conditions: for IC50: U-251, 120 h.
The subject of data set [2] is DLD-1. Briefly: Cytotoxicity against human DLD1 cells after 5 days by MTT assay. Type of data set: functional, cell-based. To be noted: for IC50: DLD-1, 120 h.
Data set [3] has as its system Nucleic Acid. Briefly: Binding affinity to Escherichia coli pBR322 DNA assessed as guanine-N7 alkylation on GC-rich region after 2 hrs by piperidine cleavage assay. Type of data set: nucleic-acid assay.
Data set [4] concerns PANC-1. Briefly: Cytotoxicity against human PANC1 cells after 5 days by MTT assay. It counts as functional, cell-based. To be noted: for IC50: PANC-1, 120 h. (In general: Tetrazolium dyes change colour on reduction, which living cells bring about.)
Data set [5] deals with A2780. Briefly: Cytotoxicity against human A2780 cells after 5 days by MTT assay in presence of 10 uM MGMT inactivator Patrin2. Type of data set: functional, cell-based.
Data set [6] relates to Nucleic Acid. As to the kind of experiment: Induction of Escherichia coli pBR322 DNA alkylation assessed as formation of covalent DNA adducts after 2 hrs by Taq polymerase DNA stop assay. Type of data set: nucleic-acid assay.
Data set [7] in a line: Prodrug conversion in citrate-phosphate buffer at pH 4 assessed as half life of compound. It counts as physicochemical. An outline of the steps: (§1)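 Hydrolysis in citrate-phosphate buffers at 37 °C, followed by UV absorbance at 330 nm (loss of imidazotetrazine). k′ is a pseudo-first-order rate constant (×10–5 s–1), mean ± SD of three independent determinations; t1/2 given in hours.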

Data set [8] can be described thus: Prodrug conversion in citrate-phosphate buffer at pH 7.4 assessed as half life of compound. It counts as physicochemical. An outline of the steps: as §1
Data set [9] has as its system A549. As to the kind of experiment: Cytotoxicity against human A549 cells after 5 days by MTT assay. To be noted: for IC50: A549, 120 h. It counts as functional, cell-based.
The subject of data set [10] is A2780/CP70. Briefly: Cytotoxicity against MMR-deficient human A2780/CP70 cells after 5 days by MTT assay. Type of data set: functional, cell-based.
Data set [11] concerns A2780. As to the kind of experiment: Ratio of IC50 for human A2780 cells to IC50 for MMR-deficient human A2780/CP70 cells in presence of 10 uM MGMT inactivator Patrin2. Type of data set: functional.
The nature of data set [12]: Prodrug conversion in citrate-phosphate buffer at pH 7.4 assessed as pseudo-first-order rate constant. It counts as physicochemical. An outline of the steps: as §1
Data set [13] can be described thus: Prodrug conversion in citrate-phosphate buffer at pH 8 assessed as pseudo-first-order rate constant. It counts as physicochemical. Summed up: as §1
The subject of data set [14] is A2780. Briefly: Cytotoxicity against human A2780 cells after 5 days by MTT assay. Type of data set: functional, cell-based.
Data set [15] is described as follows: Prodrug conversion in citrate-phosphate buffer at pH 4 assessed as pseudo-first-order rate constant. Type of data set: physicochemical. Summed up:
as §1

The subject of data set [16] is A2780/CP70. As to the kind of experiment: (§2) Cytotoxicity against MMR-deficient human A2780/CP70 cells after 5 days by MTT assay in presence of 10 uM MGMT inactivator Patrin2. Type of data set: functional, cell-based.
The subject of data set [17] is HCT-116. Briefly: Cytotoxicity against human HCT116 cells after 5 days by MTT assay. It counts as functional, cell-based. To be noted: for IC50: HCT-116, 120 h.
Data set [18] is described as follows: Prodrug conversion in citrate-phosphate buffer at pH 8 assessed as half life of compound. It counts as physicochemical. Summed up: as §1
The test system of data set [19] is HT-29. Briefly: Cytotoxicity against human HT-29 cells after 5 days by MTT assay. Type of data set: functional, cell-based. Conditions: for IC50: HT-29, 120 h.
Data set [20] is described as follows: as §2. It counts as functional, cell-based. To be noted: A2780/CP70, 120 h.

For the compound `Cc1ccc(N(CCn2nnc3c(C(N)=O)ncn3c2=O)CCn2nnc3c(C(N)=O)ncn3c2=O)cc1`, the result in data set [1], in data set [2], in data set [3], in data set [4], in [5] and in data set [6] was Active. The result in data set [9], in [10], in data set [14], in data set [16], in data set [17] and in data set [19] was Active. In addition, the t1/2 in data set [7] was 48.5 h; in data set [8] it was 1.33 h; in data set [18], 0.43 h. Moreover, in [11], the “Ratio IC50” value was determined as 5.8. Further, the Drug metabolism in data set [12] worked out at 14.4 ×10⁻⁵ /s; in data set [13], 45.1 ×10⁻⁵ /s; in data set [15] it was 0.4 ×10⁻⁵ /s.
Take `Cc1ccc(N(C)CCn2nnc3c(C(N)=O)ncn3c2=O)cc1`: the result in data set [1], in data set [2], in [3], in data set [4], in [5] and in data set [6] was Active. For the same compound, the result in data set [9], in [10], in data set [14], in data set [16], in data set [17] and in data set [19] was Active. Besides, the t1/2 stood at 41.5 h in [7], 1.27 h in data set [8] and 0.39 h in [18]. For the same compound, the “Ratio IC50” value in data set [11] was found to be 2.8. In addition, the Drug metabolism in data set [12] amounted to 15.2 ×10⁻⁵ /s; in data set [13], 49.5 ×10⁻⁵ /s; in data set [15], 0.5 ×10⁻⁵ /s.
For `NC(=O)c1ncn2c(=O)n(CCCl)nnc12`, the result in [5], in data set [10], in [14] and in data set [16] was Active.
On to `Cn1nnc2c(C(N)=O)ncn2c1=O` [TEMOZOLOMIDE], for which the IC50 in data set [1] was > 250000 nM; in data set [2], > 250000 nM; in data set [4], > 250000 nM; in data set [5] (A2780, 120 h), > 250000 nM; in data set [9] it was > 250000 nM; in data set [20] it was > 250000 nM. Further, the IC50 in data set [17] and in data set [19] was > 250000 nM each time. In addition, the t1/2 worked out at 253 h in data set [7], 1.38 h in data set [8] and 0.42 h in data set [18]. Besides, the result in [10] and in data set [14] was Active. For the same compound, the “Ratio IC50” value in data set [11] was >27. Besides, the Drug metabolism is listed as 14 ×10⁻⁵ /s in data set [12], 46.2 ×10⁻⁵ /s in data set [13] and 0.1 ×10⁻⁵ /s in [15].
`N[C@@H](Cc1ccc(N(CCCl)CCCl)cc1)C(=O)O` [MELPHALAN]: the IC50 in data set [1], in [2], in data set [4], in data set [9], in data set [17] and in data set [19] was 3000 nM in each case. Moreover, the result in data set [3], in [5], in data set [6], in data set [10], in data set [14] and in data set [16] was Active.
